MEKK2mut PB1 HTS – signal of MEK5 binding to mutant human MEKK2 PB1 domain; AID 1530; percent response, % at 10 µM; 290,000 compounds, 0.35% hits; bead flow cytometry, Alexa488-MEK5 binding to MEKK2 mutant; in the data active = percent response above about 24%, passing the limit was not always enough
MEKK2wt PB1 HTS – raises or lowers MEK5 binding to wildtype human MEKK2 PB1 domain; binding response (% of control), % at 10 µM; 290,000 compounds, 1.1% hits; bead flow cytometry, Alexa488-MEK5 binding to MEKK2 WT; actives lie on both sides; Q9Y2U5; in the data active = binding response below about 67% or above about 130%
MEKK3 PB1 HTS – modulators (inhibitors or enhancers) of MEK5 binding to human MEKK3 PB1 domain. Q99759. bead-based flow cytometry, Alexa488-MEK5 binding to MEKK3; actives lie on both sides; 0 = blocked by unlabeled MEK5, 100 = vehicle. binding response (% of control), % at 10 µM. 290,000 compounds, 1.4% hits. AID 1529;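 active = binding response more than 3 SD above or below the average of its plate-row segment, actives on both sides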;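 note: Alexa488 bead fluorescence after subtracting the streptavidin-only scavenger bead signal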
Target sequence (Q99759 whole entry, looked up, the tested form may be a part): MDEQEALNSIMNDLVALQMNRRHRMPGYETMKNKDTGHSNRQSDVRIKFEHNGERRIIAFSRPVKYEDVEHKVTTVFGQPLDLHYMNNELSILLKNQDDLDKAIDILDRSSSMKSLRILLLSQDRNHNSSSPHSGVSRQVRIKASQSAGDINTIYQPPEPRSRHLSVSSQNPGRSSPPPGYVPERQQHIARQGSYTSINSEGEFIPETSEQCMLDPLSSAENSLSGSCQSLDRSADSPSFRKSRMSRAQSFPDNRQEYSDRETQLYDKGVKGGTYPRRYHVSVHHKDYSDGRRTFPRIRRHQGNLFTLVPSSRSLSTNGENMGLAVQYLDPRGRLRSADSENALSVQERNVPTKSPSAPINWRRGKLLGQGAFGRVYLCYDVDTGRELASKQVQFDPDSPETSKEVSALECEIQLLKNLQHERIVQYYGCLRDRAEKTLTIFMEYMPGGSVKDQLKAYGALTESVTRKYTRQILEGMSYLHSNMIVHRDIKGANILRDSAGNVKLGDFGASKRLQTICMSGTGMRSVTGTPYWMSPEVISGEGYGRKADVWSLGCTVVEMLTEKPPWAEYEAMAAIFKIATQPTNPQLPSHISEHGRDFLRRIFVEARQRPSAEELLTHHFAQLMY
B2AR ag – activates human beta-2 adrenergic receptor causing internalization. P07550. Am2.2-beta2AR cells, FAP receptor internalization, flow cytometry. response, % (no concentration beside the values). 340,000 compounds, 0.43% hits. AID 504454;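 active = response above a set limit, near 3 SD of response in nonfluorescent compounds, cut at about 42% in these data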
ATG4B inh – inhibitors of human ATG4B cysteine protease. Q9Y4P1. ATG4B cleavage of LC3-PLA2, NBD-HPC fluorescence, 1 h. inhibition, % at 8.33 µM. 340,000 compounds, 0.51% hits. AID 504462; in the data active = inhibition above about 40%
Dynein transport – blocks dynein driven cargo transport along microtubules | AID 1381 | 3617.4 mouse cells, GR-EGFP nuclear translocation imaging; test concentration mostly 20 µM; stimulated with dexamethasone, 1 µM; active compounds read low | 220,000 compounds, 0.47% hits | z-score, hits read low;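 active = plate z-score of nuclear minus cytoplasmic receptor signal below a set negative limit, without overly bright fluorescence or cell loss, cut at about -3.5 in these data, passing the limit was not always enough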;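 note: z-score of nuclear minus cytoplasmic ring GR-EGFP intensity difference per well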
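medium = tetracycline-free induction medium containing charcoal-stripped FBS | probe or stimulus = dexamethasone, 1.0 µM final | timing = 48 h induction, then 1 h compound, then 30 min agonist, 37 °C | detection = automated 10x imaging of fixed Hoechst-stained cells | read-out basis = nuclear versus cytoplasmic GR-EGFP signal, averaged per well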
MEKK2wt confirm – raises or lowers MEK5 binding to wildtype human MEKK2, retest; AID 1892; binding response (% of control), % at 10 µM; 5,900 compounds, 2.4% hits; shares compounds with MEKK3 PB1 HTS; bead flow cytometry, Alexa488-MEK5 binding to MEKK2 WT; actives lie on both sides; in the data active = binding response below about 16% or above about 210%; inactive = in between
MEKK2mut-MEK5 – signal of MEK5 binding to mutant human MEKK2, retest; shares compounds with MEKK3 PB1 HTS; 5,900 compounds, 2% hits; percent response, % at 10 µM; bead flow cytometry, Alexa488-MEK5 binding to MEKK2 mutant; in the data active = percent response mostly above about 71%, no sharp cut-off; inactive = mostly below about 38%;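 note: higher means compound restores mutant binding toward wildtype level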
MEKK3 confirm – confirmation of inhibitors of MEK5 binding to human MEKK3; 5,900 compounds, 1.8% hits; bead flow cytometry, Alexa488-MEK5 binding to MEKK3; active compounds read low; shares compounds with MEKK3 PB1 HTS; binding response (% of control), % at 10 µM;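 active = binding response below 72% of control, or above a set upper limit, though filed actives all read lower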;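 note: lower values mean stronger disruption of MEK5 binding to MEKK3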
Numbers stand for hits; i = inactive; nt = no result shown; [ ] = another dose, or the depositor's remark. Most compounds without a hit are left out; they make up all but 2.9% or so of the library.

SMILES | MEKK2mut PB1 HTS | MEKK2wt PB1 HTS | MEKK3 PB1 HTS | B2AR ag | ATG4B inh | Dynein transport | MEKK2wt confirm | MEKK2mut-MEK5 | MEKK3 confirm
CC(/C=C/c1ccccc1)=N/NC(=O)C(O)c1ccccc1 (stereo unspecified) | i | i | 156.0 | i | i | i | i | i | i
COCCCNC(=S)Nc1ccc(S(=O)(=O)Nc2cc(OC)nc(OC)n2)cc1 | i | i | i | i | i | nt | nt | nt | nt
CCOc1ccc(OCC)c(NC(=O)CSc2nc3cccnc3n2C)c1 | i | i | i | i | i | i | nt | nt | nt
O=C1CC(C(=O)O)(c2ccccc2)c2cccc(F)c21 (stereo unspecified) | i | i | i | i | i | nt | nt | nt | nt
O=C(O)CC/C(=C\c1cc([N+](=O)[O-])ccc1Cl)c1nc2ccccc2s1 | i | i | i | i | i | i | nt | nt | nt
Cc1oc(-c2ccccc2Cl)nc1CSc1nc2c(c(=O)[nH]1)CCC2 | i | i | 75[inhibitor] | i | i | i | i | i | i
CCN(CC)C(=O)[C@H]1C[C@H](CC(=O)NC(C)(C)C)C(=O)N2CCc3c([nH]c4ccc(Cl)cc34)[C@]12C | nt | nt | nt | i | i | nt | nt | nt | nt
Oc1ccc(/C=N/Nc2nccnc2Cl)cc1 | i | i | 126.0 | i | i | i | i | i | i
CC(=O)c1ccc(OCC(O)CN2CCOCC2)cc1 (stereo unspecified) | i | i | i | i | i | i | nt | nt | nt
O=C(OCCN=C1NS(=O)(=O)c2ccccc21)c1ccco1 | i | i | i | i | i | i | nt | nt | nt
CC(C)c1ccc(NC(=O)C(c2ccc3c(c2)OCO3)N2CCN(C(=O)c3ccco3)CC2)cc1 (stereo unspecified) | i | i | i | i | i | i | nt | nt | nt
Cc1c2cnn(CC(=O)NCCCN3CCCCC3)c(=O)c2c(C)n1Cc1ccccc1 | i | 137 | i | i | i | nt | i | i | i
CCCCOc1ccc(CONS(=O)(=O)c2ccc(NC(C)=O)cc2)cc1Cl | i | i | 160 | i | i | i | i | i | i
COc1ccc(-c2noc(N3CCC(C(=O)Nc4cccc(OC)c4)CC3)n2)cc1 | i | i | i | i | i | nt | nt | nt | nt
CN1Cc2sc(N)c(C#N)c2CC1(C)C | i | 52[inhibitor] | i | i | i | i | i | i | i
O=c1ncc(F)c[nH]1 | i | i | i | nt | nt | nt | nt | nt | nt
Cc1ccc(OCCn2ccnc2)c([N+](=O)[O-])c1 | i | 136 | i | i | i | nt | i | i | i
Cc1noc(C)c1NC(=O)N(C)C[C@H]1Oc2ccc(NS(=O)(=O)c3cn(C)cn3)cc2C(=O)N([C@H](C)CO)C[C@@H]1C | nt | nt | nt | nt | i | nt | nt | nt | nt
O=C(N/N=C/c1ccccc1)NC1CCCCC1 | i | i | 67[inhibitor] | i | i | i | i | i | i
CC1CCC2C(=O)N(c3ccc(NC4CCN(Cc5ccccc5)CC4)c([N+](=O)[O-])c3)C(=O)C2C1 (stereo unspecified) | i | i | 70[inhibitor] | i | i | i | i | i | i
CCOc1ccc(-c2cccc(NS(=O)(=O)c3ccc([N+](=O)[O-])cc3)c2)nn1 | nt | nt | nt | i | i | nt | nt | nt | nt
CC(C)c1nnc(NC(=O)C2CCCN2C(=O)Nc2ccccc2F)s1 (stereo unspecified) | i | i | 151 | i | i | i | i | i | i
O=P(Cc1cccc2ccccc12)(c1ccccc1)c1ccccc1 | nt | nt | nt | i | i | nt | nt | nt | nt
COc1ccc(C(=O)/C=C/Nc2ccc([N+](=O)[O-])cc2)cc1 | i | i | 70[inhibitor] | i | i | i | i | i | i
COc1ccc(Cl)cc1NC(=O)NC(C)C | i | i | 47[inhibitor] | i | i | i | i | i | i
SMILES | MEKK2mut PB1 HTS | MEKK2wt PB1 HTS | MEKK3 PB1 HTS | B2AR ag | ATG4B inh | Dynein transport | MEKK2wt confirm | MEKK2mut-MEK5 | MEKK3 confirm
CCC(=O)Nc1cccc(C2=NOC3(C2)C[C@H](C(N)=O)N(C(=O)CC#N)C3)c1 (stereo partly specified) | i | i | 78[inhibitor] | i | i | i | i | i | i
Cc1noc(C)c1COc1ccc(C(=O)OCc2nnc(-c3ccc(Cl)cc3)o2)cc1 | i | 2.0[inhibitor] | 2.0[inhibitor] | i | i | i | i | i | i
O=C(CCSCc1ccc(Cl)cc1)NC1CCCC1 | i | i | 151 | i | i | i | i | i | i
CC1(OC(=O)CCc2ccccc2)C(=O)C=C2C=C(c3ccc(C#N)cc3)N(CCN3CCOCC3)C=C2C1=O (stereo unspecified) | i | 138 | i | i | i | i | i | i | i
O=C1N[C@H](Cc2ccccc2)COC(=O)[C@H](Cc2ccc(F)cc2)CC/C=C/C[C@@H]1CC(=O)N(CCO)Cc1ccccc1 | nt | nt | nt | i | i | nt | nt | nt | nt
CC1=CC(=Nc2c(C)n(C)n(-c3ccccc3)c2=O)C=C(C)C1=O | i | i | i | i | i | i | nt | nt | nt
Cc1ccc(OCc2cccc(S(=O)(=O)N(C)C)c2)c([N+](=O)[O-])n1 | i | i | i | i | i | nt | nt | nt | nt
NCCSc1c(-c2ccc(Cl)cc2)[nH]c2ccccc12 | 51.0 | 171.0 | i | i | i | i | i | i | i
O=C(CSCc1ccc(Br)cc1)N=Nc1c(O)[nH]c2ccccc12 | i | i | 146 | i | i | i | i | i | i
C#CCOCCOCCOCCNc1nc(N2CCN(C(=O)[C@H](CCCCN)n3cc([C@@H](N)CC(C)C)nn3)CC2)nc(N2CCN(C(=O)[C@H](Cc3ccc(O)cc3)n3cc([C@@H](N)CC(C)C)nn3)CC2)n1 | i | 151.0 | i | nt | i | i | i | i | i
O=C(CN1c2cccc3cccc(c23)S1(=O)=O)NCc1ccc(Cl)cc1 | nt | nt | nt | i | i | nt | nt | nt | nt
CN1CCN(c2ccc(Cl)cc2NC(=O)/C=C/c2cccc(F)c2)CC1 | i | 149 | i | i | i | i | i | i | i
CC(C)CCn1c(=O)c2ccccc2n2c(CN3CCCC3)nnc12 | i | i | i | i | i | i | nt | nt | nt
CC(C)(C)c1nnc(N/N=C/c2cc(Br)ccc2O)n(N)c1=O | i | i | 142 | i | i | i | i | i | i
CC1CCC(C(C)C)C(OCC[N+](C)(C)C)C1 (stereo unspecified) | i | i | 143.0 | i | i | i | i | i | i
COc1ccccc1NS(=O)(=O)c1cccc(NC(=O)Nc2ccccc2)c1 | i | i | i | i | i | i | nt | nt | nt
N#C/C(=C\c1ccc(-c2ccc(F)cc2)o1)C(=O)Nc1nc(-c2cccs2)cs1 | i | i | i | i | i | i | nt | nt | nt
